Laboratory results taken from ChEMBL document CHEMBL1914408, “Synthesis and biological evaluation of hydroxylated 3-phenylcoumarins as antioxidants and antiproliferative agents” (Bioorg Med Chem Lett, 2011).
Calls of active or inactive are those of the source. The rule behind the calls is not given here.

Columns and labels:
[1] = Antioxidant activity assessed as protection against […]-induced pBR322 DNA strand breakage at 20 uM after 1 hr using ethidium bromide staining by agarose gel electrophoresis analysis; assay type: functional
Method in brief: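 Supercoiled plasmid pBR322 DNA (100 ng/25 µl) incubated with 10 mM AAPH plus 20 µM test compound in 10 mM PBS, pH 7.4, 37 °C, 1 h; strand breakage (supercoiled vs open circular/linear forms) read by agarose gel electrophoresis. Controls: DNA alone (native) and DNA with AAPH.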

[2] = tested on: HL-60; assay: Antiproliferative activity against human HL60 cells after 48 hrs by MTT assay; assay type: functional, cell-based; details: HL-60, 48 h
Method in brief: (§1)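 MTT proliferation assay in HL-60 and A549 cells; IC50 taken as concentration giving 50% inhibition of cell proliferation, reported as mean ± SD of three determinations.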

[3] = tested on: A549; assay: Antiproliferative activity against human A549 cells after 72 hrs by MTT assay; assay type: functional, cell-based; details: A549, 72 h; method in brief: as §1
[4] = tested on: A549; assay: Induction of apoptosis in human A549 cells assessed as changes in cell morphology after 24 hrs by Hoechst-33258/propodium iodide staining based fluorescence microscopy; assay type: functional
Method in brief: (§2)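 A549 cells treated with culture medium or 5, 10 and 15 µM compound for 24 h, then nuclear-stained with Hoechst 33258/propidium iodide and viewed by fluorescence microscopy (200×). Living cells scored as smooth blue nuclei; early apoptotic cells as blue with bright specks of condensed chromatin. Representative of three separate experiments.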

[5] = tested on: A549; assay: Induction of early apoptosis in human A549 cells assessed as reduction of living cells after 24 hrs by Hoechst-33258/propodium iodide staining based fluorescence microscopy; assay type: functional, cell-based; method in brief: as §2
[6] = tested on: A549; assay: Induction of apoptosis in human A549 cells assessed as condensed chromatin after 24 hrs by Hoechst-33258/propodium iodide staining based fluorescence microscopy; assay type: functional, cell-based; method in brief: as §2
[7] = tested on: A549; assay: Cell cycle arrest in human A549 cells assessed as accumulation at G0/G1 phase at 10 uM after 24 hrs using propidium iodide staining by flow cytometric analysis (reference value: 70.68 %); assay type: functional
[8] = tested on: A549; assay: Cell cycle arrest in human A549 cells assessed as accumulation at S phase at 10 uM after 24 hrs using propidium iodide staining by flow cytometric analysis (reference value: 21.16 %); assay type: functional
[9] = tested on: A549; assay: Cell cycle arrest in human A549 cells assessed as accumulation at G2/M phase at 10 uM after 24 hrs using propidium iodide staining by flow cytometric analysis (reference value: 8.16 %); assay type: functional
[10] = tested on: A549; assay: Cell cycle arrest in human A549 cells assessed as accumulation at G0/G1 phase at 15 uM after 24 hrs using propidium iodide staining by flow cytometric analysis (reference value: 70.68 %); assay type: functional
[11] = tested on: A549; assay: Cell cycle arrest in human A549 cells assessed as accumulation at S phase at 15 uM after 24 hrs using propidium iodide staining by flow cytometric analysis (reference value: 21.16 %); assay type: functional
[12] = tested on: A549; assay: Cell cycle arrest in human A549 cells assessed as accumulation at G2/M phase at 15 uM after 24 hrs using propidium iodide staining by flow cytometric analysis (reference value: 8.16 %); assay type: functional
[13] = tested on: A549; assay: Cell cycle arrest in human A549 cells assessed as accumulation at G0/G1 phase at 20 uM after 24 hrs using propidium iodide staining by flow cytometric analysis (reference value: 70.68 %); assay type: functional
[14] = tested on: A549; assay: Cell cycle arrest in human A549 cells assessed as accumulation at S phase at 20 uM after 24 hrs using propidium iodide staining by flow cytometric analysis (reference value: 21.16 %); assay type: functional
[15] = tested on: A549; assay: Cell cycle arrest in human A549 cells assessed as accumulation at G2/M phase at 20 uM after 24 hrs using propidium iodide staining by flow cytometric analysis (reference value: 8.16 %); assay type: functional
[16] = tested on: A549; assay: Cell cycle arrest in human A549 cells assessed as accumulation at G0/G1 phase at 30 uM after 24 hrs using propidium iodide staining by flow cytometric analysis (reference value: 70.68 %); assay type: functional
[17] = tested on: A549; assay: Cell cycle arrest in human A549 cells assessed as accumulation at S phase at 30 uM after 24 hrs using propidium iodide staining by flow cytometric analysis (reference value: 21.16 %); assay type: functional
[18] = tested on: A549; assay: Cell cycle arrest in human A549 cells assessed as accumulation at G2/M phase at 30 uM after 24 hrs using propidium iodide staining by flow cytometric analysis (reference value: 8.16 %); assay type: functional
[19] = tested on: A549; assay: Cell cycle arrest in human A549 cells assessed as accumulation at G0/G1 phase at 40 uM after 24 hrs using propidium iodide staining by flow cytometric analysis (reference value: 70.68 %); assay type: functional
[20] = tested on: A549; assay: Cell cycle arrest in human A549 cells assessed as accumulation at S phase at 40 uM after 24 hrs using propidium iodide staining by flow cytometric analysis (reference value: 21.16 %); assay type: functional
[21] = tested on: A549; assay: Cell cycle arrest in human A549 cells assessed as accumulation at G2/M phase at 40 uM after 24 hrs using propidium iodide staining by flow cytometric analysis (reference value: 8.16 %); assay type: functional
[22] = tested on: HL-60; assay: Antiproliferative activity against human HL60 cells after 48 hrs by MTT assay relative to resveratrol; assay type: functional
[23] = tested on: A549; assay: Antiproliferative activity against human A549 cells after 72 hrs by MTT assay relative to resveratrol; assay type: functional

Row | SMILES | IC50 [2] [µM] | IC50 [3] [µM] | Activity [1] | also measured
1 | COc1cc2cc(-c3ccc(O)cc3)c(=O)oc2c(OC)c1O | 25.1 | 45.8 | Active | –
2 | O=c1oc2cc(O)ccc2cc1-c1ccc(O)c(O)c1 | 42.1 | 85 | – | –
3 | O=c1oc2cc(O)ccc2cc1-c1ccccc1 | > 200 | > 200 | – | –
4 | COc1cc(-c2cc3ccc(O)cc3oc2=O)ccc1O | 91.7 | > 200 | Active | –
5 | O=c1oc2ccccc2cc1-c1ccc(O)cc1 | > 200 | > 200 | – | –
6 | COc1cc2cc(-c3cc(OC)c(OC)c(OC)c3)c(=O)oc2c(OC)c1O | 72.2 | > 200 | Active | –
7 | Oc1ccc(/C=C/c2cc(O)cc(O)c2)cc1 [RESVERATROL] | – | 120 | – | –
8 | O=c1oc2cc(O)c(O)cc2cc1-c1ccc(O)c(O)c1 | 22.1 | 48.8 | Active | –
9 | O=c1oc2cc(O)ccc2cc1-c1ccc(O)cc1 | > 200 | > 200 | Active | –
10 | O=c1oc2cc(O)ccc2cc1-c1cc(O)cc(O)c1 | 127 | > 200 | – | –

Stronger by IC50 [3], values ahead:

Row | IC50 [2] [µM] | IC50 [3] [µM] | SMILES | Activity [1] | also measured
11 | – | 43.4 | COc1cc(-c2cc3cc(O)c(O)cc3oc2=O)ccc1O | – | –
12 | 25 | 42.5 | O=c1oc2cc(O)c(O)cc2cc1-c1ccc(O)cc1 | Active | –
13 | 14 | 27 | O=c1oc2cc(O)c(O)cc2cc1-c1ccccc1 | Active | –
14 | 24.3 | 21.4 | COc1cc(-c2cc3cc(OC)c(O)cc3oc2=O)ccc1O | Active | –
15 | 5.2 | 7.5 | COc1cc2cc(-c3ccc(O)cc3)c(=O)oc2cc1O | inactive | Activity [4]: Dose-dependent effect; Activity [5]: Dose-dependent effect; Activity [6]: Dose-dependent effect; Activity [7]: 71.45%; Activity [8]: 11.95%; Activity [9]: 16.6%; Activity [10]: 34.49%; Activity [11]: 19.86%; Activity [12]: 40.65%; Activity [13]: 11.82%; Activity [14]: 18.1%; Activity [15]: 70.08%; Activity [16]: 9.62%; Activity [17]: 9.43%; Activity [18]: 80.95%; Activity [19]: 7.11%; Activity [20]: 8.86%; Activity [21]: 84.03%; fold change (FC) [22]: 7; fold change (FC) [23]: 16
